The values below come from ChEMBL document CHEMBL1833790, “N-(2-{3-[3,5-bis(trifluoromethyl)phenyl]ureido}ethyl)-glycyrrhetinamide (6b): a novel anticancer glycyrrhetinic acid derivative that targets the proteasome and displays anti-kinase activity” (J Med Chem, 2011).

A short description of series [1]: Chemical stability of the compound in MEM cell culture medium after 7 days by HPLC analysis. The class given is physicochemical. The note with it: read-out: Stability. The essentials:
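Compound incubated in MEM culture medium at 37 °C for 7 days, then analysed by HPLC on RX-C8 (5 μm) column with MeOH–water 90:10 (0.1% TFA), diode-array detection. Expressed as % of incubated compound recovered.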

The subject of series [2] is A549. Nature of the series: Growth inhibition in apoptosis-resistant human A549 after 3 days by MTT assay. The note with it: A549, 72 h. The class given is functional. In outline: (§1)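 Cells grown in RPMI with 10% heat-inactivated FCS, 4 mM glutamine, gentamicin and penicillin–streptomycin. Drug exposure 3 days, growth read by MTT colorimetric assay. Nine concentrations from 0.01 to 100 μM in semilog steps, six replicates each; IC50 derived per cell line.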
(In general: Tetrazolium dyes change colour on reduction, which living cells bring about.)

Series [3] concerns SK-MEL-28. The series is described as follows: Growth inhibition in apoptosis-resistant human SK-MEL-28 after 3 days by MTT assay. The format is functional. To be noted: SK-MEL-28, 72 h. The essentials:
as §1

Series [4] deals with T98G. The series is described as follows: Growth inhibition in apoptosis-resistant human T98G after 3 days by MTT assay. The format is functional. To be noted: 72 h. The essentials:
as §1

Series [5] is described as follows: Growth inhibition in apoptosis-resistant human U373 after 3 days by MTT assay. The class given is functional, U-373MG ATCC. The note with it: U373 MG, 72 h. The essentials:
as §1

Series [6] deals with Hs 683. The series is described as follows: Growth inhibition in apoptosis-sensitive human Hs683 after 3 days by MTT assay. The class given is functional. To be noted: Hs 683, 72 h. The essentials: as §1
Series [7] has as its system PC-3. The series is described as follows: Growth inhibition in apoptosis-sensitive human PC3 after 3 days by MTT assay. The note with it: PC-3, 72 h. The format is functional. In outline:
as §1

In series [8] the test system is MCF7. The series is described as follows: Growth inhibition in apoptosis-sensitive human MCF7 after 3 days by MTT assay. The format is functional. The note with it: MCF7, 72 h. In outline:
as §1

The subject of series [9] is B16-F10. Nature of the series: Growth inhibition in mouse B16F10 after 3 days by MTT assay. To be noted: B16-F10, 72 h. The format is functional. The essentials: as §1

As for `CC1(C)[C@@H](O)CC[C@]2(C)[C@H]3C(=O)C=C4[C@@H]5C[C@@](C)(C(=O)NCCNC(=O)c6ccc(F)cc6)CC[C@]5(C)CC[C@@]4(C)[C@]3(C)CC[C@@H]12`, in series [1], the remaining at 168 h was 98%. Moreover, the GI50 in series [2] was determined as 28 µM; in [3], 37 µM; in series [4] it was 35 µM; in series [5], 29 µM; in [6], 31 µM; in series [7], 30 µM. Also, the results for the GI50 in series [8] and in [9] were 25 µM and 28 µM, respectively.
With `CC1(C)[C@@H](O)CC[C@]2(C)[C@H]3C(=O)C=C4[C@@H]5C[C@@](C)(C(=O)NCCNC(=O)c6ccc(C#N)cc6)CC[C@]5(C)CC[C@@]4(C)[C@]3(C)CC[C@@H]12`, the remaining at 168 h in series [1] is 92%. Also, the GI50 in [2] was 68 µM; in series [3], 35 µM; in [4], 77 µM; in [5], 76 µM; in series [6], 67 µM; in [7], 72 µM. For the same compound, the GI50 in [8] came out at 27 µM; in series [9], 31 µM.
Regarding `CC1(C)[C@@H](O)CC[C@]2(C)[C@H]3C(=O)C=C4[C@@H]5C[C@@](C)(C(=O)NCCNC(=O)Nc6ccccc6)CC[C@]5(C)CC[C@@]4(C)[C@]3(C)CC[C@@H]12`, the remaining at 168 h in series [1] came out at 96%. The GI50 came out at 29 µM in series [2]; 49 µM in series [3]; 30 µM in series [4]; 30 µM in series [5]; 28 µM in series [6]; 32 µM in series [7]. Moreover, the GI50 in series [8] is 28 µM; in series [9], 31 µM.
Regarding `CSc1ccc(C(=O)NCCNC(=O)[C@@]2(C)CC[C@]3(C)CC[C@]4(C)C(=CC(=O)[C@@H]5[C@@]6(C)CC[C@H](O)C(C)(C)[C@@H]6CC[C@]54C)[C@@H]3C2)cc1`, the remaining at 168 h in series [1] is 99%. Besides, the GI50 amounted to 37 µM in [2]; 38 µM in [3]; 54 µM in series [4]; 37 µM in series [5]; 36 µM in series [6]; 47 µM in series [7]. In addition, the GI50 in series [8] worked out at 30 µM; in [9], 31 µM.
Take `CC1(C)[C@@H](O)CC[C@]2(C)[C@H]3C(=O)C=C4[C@@H]5C[C@@](C)(C(=O)NCCc6ccc(F)cc6)CC[C@]5(C)CC[C@@]4(C)[C@]3(C)CC[C@@H]12`: the remaining at 168 h in [1] turned out to be 95%. Further, the GI50 came out at 33 µM in series [2]; 82 µM in series [3]; 46 µM in [4]; 42 µM in series [5]; 56 µM in series [6]; 33 µM in series [7]. For the same compound, the values for the GI50 in series [8] and in series [9] were 31 µM and 32 µM, respectively.
On to `CC(C)(C)OC(=O)NCCNC(=O)[C@@]1(C)CC[C@]2(C)CC[C@]3(C)C(=CC(=O)[C@@H]4[C@@]5(C)CC[C@H](O)C(C)(C)[C@@H]5CC[C@]43C)[C@@H]2C1`, for which, in [1], the remaining at 168 h worked out at 93%. The GI50 in [2] came to 43 µM; in [3] it was 60 µM; in series [4], 73 µM; in series [5], 57 µM; in [6], 63 µM; in series [7] it was 41 µM. For the same compound, the figures for the 50% growth inhibitory concentration (GI50) in series [8] and in series [9] were 37 µM and 48 µM, respectively.
With `CC1(C)[C@@H](O)CC[C@]2(C)[C@H]3C(=O)C=C4[C@@H]5C[C@@](C)(C(=O)NCCNC(=O)c6ccc(C(F)(F)F)cc6)CC[C@]5(C)CC[C@@]4(C)[C@]3(C)CC[C@@H]12`, the remaining at 168 h in series [1] turned out to be 95%. The GI50 in series [2] is 47 µM; in [3] it was 49 µM; in [4], 62 µM; in series [5] it was 55 µM; in series [6], 38 µM; in series [7] it was 53 µM. The figures for the GI50 in series [8] and in series [9] were 28 µM and 36 µM, respectively.
Consider `CCOC(=O)CCNC(=O)NCCNC(=O)[C@@]1(C)CC[C@]2(C)CC[C@]3(C)C(=CC(=O)[C@@H]4[C@@]5(C)CC[C@H](O)C(C)(C)[C@@H]5CC[C@]43C)[C@@H]2C1`, for which the remaining at 168 h in series [1] is 99%. Also, the GI50 in series [2] was determined as 29 µM; in series [3], 65 µM; in [4], 71 µM; in series [5], 42 µM; in series [6], 42 µM; in [7] it was 46 µM. In addition, the values for the GI50 in [8] and in series [9] were 42 µM and 41 µM, respectively.
In the case of `COc1ccc(CCNC(=O)[C@@]2(C)CC[C@]3(C)CC[C@]4(C)C(=CC(=O)[C@@H]5[C@@]6(C)CC[C@H](O)C(C)(C)[C@@H]6CC[C@]54C)[C@@H]3C2)cc1`, the remaining at 168 h in series [1] was 91%. Also, the GI50 in series [2] is 37 µM; in [3] it was above 100 µM; in [4], 68 µM; in [5], 49 µM; in series [6], 61 µM; in [7], 34 µM. The values for the GI50 in [8] and in series [9] were 36 µM and 31 µM, respectively.
Consider `COc1cccc(C(=O)NCCNC(=O)[C@@]2(C)CC[C@]3(C)CC[C@]4(C)C(=CC(=O)[C@@H]5[C@@]6(C)CC[C@H](O)C(C)(C)[C@@H]6CC[C@]54C)[C@@H]3C2)c1`, for which the remaining at 168 h in [1] is 99%. Further, the GI50 in series [2] is 63 µM; in [3], 42 µM; in series [4], 77 µM; in series [5], 75 µM; in [6], 58 µM; in series [7], 72 µM. In addition, the 50% growth inhibitory concentration (GI50) in [8] worked out at 46 µM; in [9], 31 µM.
Turning to `CSCCCNC(=S)NCCNC(=O)[C@@]1(C)CC[C@]2(C)CC[C@]3(C)C(=CC(=O)[C@@H]4[C@@]5(C)CC[C@H](O)C(C)(C)[C@@H]5CC[C@]43C)[C@@H]2C1`, in series [1], the remaining at 168 h was 93%. Further, the GI50 came to 38 µM in series [2]; 33 µM in series [3]; 35 µM in series [4]; 35 µM in series [5]; 36 µM in series [6]; 39 µM in series [7]. Besides, the GI50 in series [8] was 30 µM; in [9] it was 33 µM.

The GI50 is the concentration giving 50% growth inhibition. A lower GI50 goes with more potent growth inhibition.
